Experimental data: ChEMBL document CHEMBL4152290, “1H-Benzo[d]imidazoles and 3,4-dihydroquinazolin-4-ones: Design, synthesis and antitubercular activity” (Eur J Med Chem, 2018)
Converted amounts (≈) assume the structure as drawn.

Assays:
[1] = organism: Danio rerio; assay: Induction of neurological impairment in Zebrafish AB embryos assessed as alteration in locomotor activity by measuring swimming activity at 3 to 20 uM measured at 5 days post fertilization; format: organism-based; conditions: in vivo, 120 h
Method in brief: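 Larvae were exposed from 2 hpf in fish water with 1% DMSO. At 5 dpf each larva was placed singly in a well of water or treatment solution. After 1 min acclimation, it was video-tracked for 5 min at 15 positions/s, and distance travelled was scored.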

[2] = test system: Mycobacterium tuberculosis; assay: Antitubercular activity against Mycobacterium tuberculosis H37Rv ATCC 27294 after 7 days by resazurin dye based assay; format: functional; conditions: H37Rv ATCC 27294, 168 h
Method in brief: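 Resazurin microtiter MIC in 7H9 with 10% ADC. Two-fold dilutions from 1 mg/mL DMSO stocks span 25.0–0.05, 10.0–0.02 or 0.02–0.0004 µg/mL, with 2.5% DMSO final. Inoculum is bead-declumped culture grown in 7H9/10% OADC/0.05% Tween 80, diluted to OD600 0.006. Plates run 7 days at 37 °C, then 0.01% resazurin for 48 h. MIC is the lowest concentration preventing the blue-to-pink change. Three independent tests.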

[3] = Cytotoxicity against human HepG2 cells assessed as cell viability at 10 ug/ml after 72 hrs by MTT assay (reference value: 100%); format: cell-based; conditions: read-out: Activity
Method in brief: (§1)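 Cells were grown in DMEM with 10% heat-inactivated FBS and penicillin-streptomycin, seeded at 2×10^3/well (HepG2, HaCat) or 1×10^3/well (Vero), then left 24 h. Compound was applied at 10 µg/mL final (2% DMSO) for 72 h at 37 °C, 5% CO2. MTT 1 mg/mL was added for 3 h, formazan dissolved in DMSO, and A595 read. Viability is expressed relative to 2% DMSO wells; mean ± SEM, triplicates, three independent experiments.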

[4] = Cytotoxicity against human HepG2 cells assessed as cell viability at 10 ug/ml after 72 hrs by neutral red uptake assay (reference value: 100%); format: cell-based; conditions: read-out: Activity
Method in brief: (§2)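 Seeding was 2×10^3/well for HepG2 and HaCat and 1×10^3/well for Vero. After 24 h, cells received 10 µg/mL final (2% DMSO) for 72 h at 37 °C, 5% CO2. They were washed with PBS, given neutral red 25 µg/mL in serum-free medium for 3 h, washed, and extracted 30 min with acetic acid/EtOH/water 1:50:49. A540 was read. Viability is relative to 2% DMSO controls; mean ± SEM, three experiments in triplicate.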

[5] = Cytotoxicity against human HaCaT cells assessed as cell viability at 10 ug/ml after 72 hrs by MTT assay (reference value: 100%); format: cell-based; conditions: read-out: Activity; method in brief: as §1
[6] = Cytotoxicity against human HaCaT cells assessed as cell viability at 10 ug/ml after 72 hrs by neutral red uptake assay (reference value: 100%); format: cell-based; conditions: read-out: Activity; method in brief: as §2
[7] = Cytotoxicity against African green monkey Vero assessed as cell viability at 10 ug/ml after 72 hrs by neutral red uptake assay (reference value: 100%); format: cell-based; conditions: chlorocebus sabaeus, Vero cells; read-out: Activity; method in brief: as §2
[8] = Selectivity index, ratio of cytotoxic concentration for human HepG2 cells by MTT assay to MIC for Mycobacterium tuberculosis H37Rv ATCC 27294; format: toxicity; conditions: read-out: Selectivity Index
[9] = Selectivity index, ratio of cytotoxic concentration for human HepG2 cells by neutral red uptake assay to MIC for Mycobacterium tuberculosis H37Rv ATCC 27294; format: toxicity; conditions: read-out: Selectivity Index
[10] = Selectivity index, ratio of cytotoxic concentration for human HaCaT cells by MTT assay to MIC for Mycobacterium tuberculosis H37Rv ATCC 27294; format: toxicity; conditions: read-out: Selectivity Index
[11] = Selectivity index, ratio of cytotoxic concentration for human HaCaT cells by neutral red uptake assay to MIC for Mycobacterium tuberculosis H37Rv ATCC 27294; format: toxicity; conditions: read-out: Selectivity Index
[12] = Selectivity index, ratio of cytotoxic concentration for African green monkey Vero cells by MTT assay to MIC for Mycobacterium tuberculosis H37Rv ATCC 27294; format: toxicity; conditions: read-out: Selectivity Index
[13] = Selectivity index, ratio of cytotoxic concentration for African green monkey Vero cells by neutral red uptake assay to MIC for Mycobacterium tuberculosis H37Rv ATCC 27294; format: toxicity; conditions: read-out: Selectivity Index
[14] = Stability of the compound in PBS containing 10% DMSO at 25 degC measured after 3 hrs by HPLC analysis; format: physicochemical; conditions: buffer
[15] = Stability of the compound in PBS containing 10% DMSO at 25 degC measured after 6 hrs by HPLC analysis; format: physicochemical; conditions: buffer
[16] = Stability of the compound in PBS containing 10% DMSO at 25 degC measured after 12 hrs by HPLC analysis; format: physicochemical; conditions: buffer
[17] = Stability of the compound in PBS containing 10% DMSO at 25 degC measured after 48 hrs by HPLC analysis; format: physicochemical; conditions: buffer
[18] = Stability of the compound in PBS containing 10% DMSO at 37 degC measured immediately by HPLC analysis; format: physicochemical; conditions: read-out: Stability
[19] = Stability of the compound in PBS containing 10% DMSO at 37 degC measured after 3 hrs by HPLC analysis; format: physicochemical; conditions: read-out: Stability
[20] = Stability of the compound in PBS containing 10% DMSO at 37 degC measured after 9 hrs by HPLC analysis; format: physicochemical; conditions: PBS containing 10% DMSO; read-out: Stability
[21] = Stability of the compound in PBS containing 10% DMSO at 37 degC measured after 24 hrs by HPLC analysis; format: physicochemical; conditions: PBS containing 10% DMSO; read-out: Stability
[22] = Stability of the compound in PBS containing 10% DMSO at 37 degC measured after 48 hrs by HPLC analysis; format: physicochemical; conditions: read-out: Stability
[23] = organism: Danio rerio; assay: Cardiotoxicity in Zebrafish AB embryos assessed as heart beat rate at 15 uM measured at 2 days post fertilization by stereomicroscopic method (reference value: 128.7 to 146.3 bpm); format: organism-based; conditions: in vivo, 48 h
[24] = organism: Danio rerio; assay: Cardiotoxicity in Zebrafish AB embryos assessed as heart beat rate at 20 uM measured at 2 days post fertilization by stereomicroscopic method (reference value: 128.7 to 146.3 bpm); format: organism-based; conditions: in vivo, 48 h
[25] = organism: Danio rerio; assay: Cardiotoxicity in Zebrafish AB embryos assessed as heart beat rate at 20 uM measured at 5 days post fertilization by stereomicroscopic method (reference value: 148.1 to 158.2 bpm); format: organism-based; conditions: in vivo, 120 h
[26] = organism: Danio rerio; assay: Toxicity in Zebrafish AB embryos assessed as morphological alteration by measuring effect on body length of larvae at 3 to 20 uM measured at 2 to 5 days post fertilization by stereomicroscopic method; format: organism-based; conditions: in vivo
Method in brief: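 AB embryos are treated from 2 hpf to 5 dpf at 3.0, 15.0 and 20.0 µM in fish water with 1% DMSO, at 28 °C. Controls are fish water and 1% DMSO. Larvae are photographed under a stereomicroscope (3×) at 2 and 5 dpf, n = 30. Body length (µm), ocular distance (µm) and eye surface area (µm²) are measured from the images.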

[27] = organism: Danio rerio; assay: Toxicity in Zebrafish AB embryos assessed as effect on larval survival rate at 3 to 20 uM; format: organism-based; conditions: in vivo
Method in brief: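 Wild-type AB zebrafish embryos are exposed from 2 hpf to 5 dpf at 3.0, 15.0 and 20.0 µM in fish water with 1% DMSO, at 28 °C on a 14/10 h light-dark cycle. Controls are fish water alone and 1% DMSO. Survival and hatching are checked daily under a stereomicroscope.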

O=C(CSc1nc2ccccc2c(=O)[nH]1)NC1CCCCCC1
Activity [1]: Non-Toxic | MIC [2]: 0.48 µM (≈ 0.159 µg/mL) | viability at 72 h, 10 ug/ml [3]: 99% | viability at 72 h, 10 ug/ml [4]: 105% | viability at 72 h, 10 ug/ml [5]: 100% | viability at 72 h, 10 ug/ml [6]: 88% | viability at 72 h, 10 ug/ml [7]: 94% | selectivity ratio [8]: ≤ 32 | selectivity ratio [9]: ≤ 32 | selectivity ratio [10]: ≤ 32 | selectivity ratio [11]: ≤ 32 | selectivity ratio [12]: ≤ 32 | selectivity ratio [13]: ≤ 32 | Stability [14]: 80% | Stability [15]: 90% | Stability [16]: 92% | Stability [17]: 123% | remaining at 0 h [18]: 100% | remaining at 3 h [19]: 81% | remaining at 9 h [20]: 68% | remaining at 24 h [21]: 66% | remaining at 48 h [22]: 71% | Activity [23]: 136.5 bpm | Activity [24]: 148.4 bpm | Activity [25]: 153.8 bpm | Activity [26]: Non-Toxic | Activity [27]: Non-Toxic
